EC50, Selectivity and Growth inhibition data for 25 molecules are collected here from ChEMBL document CHEMBL1132298, “Synthesis and antimalarial activity of cyclic peroxides, 1,2,4,5, 7-pentoxocanes and 1,2,4,5-tetroxanes” (J Med Chem, 1999).

The test system of experiment [1] is Plasmodium falciparum. Kind of experiment: Antiparasitic activity against Plasmodium falciparum FCR-3.
Experiment [2] relates to FM3A. Kind of experiment: Selectivity index as EC50 FM3A /EC50 Plasmodium falciparum. In kind it is functional.
The test system of experiment [3] is FM3A. As to the kind of experiment: In vitro cytotoxicity in mouse mammary tumor FM3A cells. The experiment is classed as functional, cell-based.
The subject of experiment [4] is FM3A. As to the kind of experiment: In vitro cytotoxicity in mouse mammary tumor FM3A cells; Nontoxic at a 1*10^-4 M concentration. The experiment is classed as functional, cell-based.
Experiment [5] has as its system Mus musculus. As to the kind of experiment: In vivo antimalarial activity against Plasmodium berghei NK 65 in mice (Mus musculus) at 50 mg/kg/day. The experiment is classed as functional. The method, boiled down: (§1)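 Male ICR mice, 5 weeks old, 22-25 g, five per group. Infected iv (tail vein) with 1 × 10⁶ P. berghei NK 65 parasitized erythrocytes in 0.2 mL 0.9% NaCl. Compound in DMSO given ip once daily on days 0-3, first dose 2 h after inoculation. Controls were DMSO-dosed. Day-4 parasitemia counted on Giemsa tail-blood smears (1 × 10⁴ RBCs). Percent suppression relative to controls, mean of five mice.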

Experiment [6] has as its system Mus musculus. As to the kind of experiment: In vivo antimalarial activity against Plasmodium berghei NK 65 in mice (Mus musculus) at 20 mg/kg/day. In kind it is functional. Put shortly: as §1
The test system of experiment [7] is Plasmodium falciparum. Kind of experiment: In vitro antimalarial activity against chloroquine-sensitive Plasmodium falciparum FCR3; Not toxic at 100uM. The experiment is classed as functional, organism-based.

Molecules are shown by their SMILES.

On to `Fc1ccc(C23CCCC(OOC(C4CCCCC4)OO2)O3)cc1` (stereo not given), for which the 50% effective concentration (EC50) (commonly the midpoint of the concentration-response curve) was 150 nM in the experiment on Plasmodium falciparum [1] and 2500 nM with FM3A [3]. Moreover, the Selectivity in the experiment with FM3A [2] was 17.
Regarding `c1ccc(C2OOC3CCCC(c4ccccc4)(OO2)O3)cc1` (stereo not given), the EC50 in the experiment on Plasmodium falciparum [1] came to 1400 nM; in the experiment on FM3A [3] it was 50000 nM. In addition, the Selectivity in the experiment on FM3A [2] is listed as 36.
In the case of `O=C(CCC[C@H]1OO[C@H](CCCC(=O)c2ccccc2)OO1)c1ccccc1`, the half-maximal effective concentration (EC50) with Plasmodium falciparum [1] is 400 nM; with FM3A [4], “Not toxic”. The Growth inhibition with Mus musculus [5] is given as 40%; with Mus musculus [6], 30%. In addition, the Selectivity with FM3A [2] is reported as greater than 250.
Turning to `c1ccc(C[C@H]2OO[C@H](Cc3ccccc3)OO2)cc1`, the half-maximal effective concentration (EC50) in the experiment with Plasmodium falciparum [1] is 14000 nM; in the experiment on FM3A [4], “Not toxic”. Besides, the Selectivity with FM3A [2] is reported as greater than 7.
Consider `FC(F)(F)c1ccc(C2OOC(c3ccc(C(F)(F)F)cc3)OO2)cc1` (stereo not given), for which the EC50 entry with Plasmodium falciparum [7] and with FM3A [4] was “Not toxic” each time.
Regarding `O=C(CCC[C@H]1OO[C@@H](CCCC(=O)c2ccccc2)OO1)c1ccccc1`, the concentration giving a half-maximal response (EC50) is 12000 nM in the experiment on Plasmodium falciparum [1] and “Not toxic” in the experiment on FM3A [4]. The molecule also came in with a Selectivity with FM3A [2] greater than 8.
For the molecule `COc1ccc(C2OOC(c3ccc(OC)cc3)OO2)cc1` (stereo not given), the EC50 is 790 nM in the experiment with Plasmodium falciparum [1] and “Not toxic” in the experiment with FM3A [4]. The molecule also displayed a Selectivity in the experiment with FM3A [2] greater than 127.
`FC(F)(F)c1ccccc1C1OOC(c2ccccc2C(F)(F)F)OO1` (stereo not given): the half-maximal effective concentration (EC50) came out at 600 nM in the experiment with Plasmodium falciparum [1] and 3000 nM in the experiment on FM3A [3]. The Selectivity with FM3A [2] worked out at 5.
On to `COc1ccc(C(=O)CCC[C@H]2OO[C@H](CCCC(=O)c3ccc(OC)cc3)OO2)cc1`, for which the half-maximal effective concentration (EC50) in the experiment with Plasmodium falciparum [1] was 20000 nM; with FM3A [4], “Not toxic”. The same molecule displayed a Selectivity in the experiment on FM3A [2] greater than 5.
With `Fc1ccc(C2OOC3CCCC(c4ccccc4)(OO2)O3)cc1` (stereo not given), the figures for the concentration giving a half-maximal response (EC50) in the experiment on Plasmodium falciparum [1] and with FM3A [3] were 2800 nM and 17000 nM, respectively. For the same molecule, the Selectivity with FM3A [2] worked out at 6.
In the case of `O=C(CCCC1OOC2CCCC(c3ccc(F)cc3)(OO1)O2)c1ccc(F)cc1` (stereo not given), the EC50 with Plasmodium falciparum [1] was 710 nM; in the experiment with FM3A [4] it was “Not toxic”. The Growth inhibition with Mus musculus [5] and in the experiment on Mus musculus [6] was 0% each time. The Selectivity with FM3A [2] is greater than 141.
As for `CCCCCCC[C@H]1OO[C@H](CCCCCCC)OO1`, the results for the EC50 in the experiment on Plasmodium falciparum [1] and in the experiment with FM3A [4] were 1500 nM and “Not toxic”, respectively. In the experiment on FM3A [2], this molecule showed a Selectivity greater than 67.
`CCC(CC)C1OOC2CCCC(c3ccccc3)(OO1)O2` (stereo not given): the results for the half-maximal effective concentration (EC50) in the experiment with Plasmodium falciparum [1] and with FM3A [3] were 510 nM and 33000 nM, respectively. Besides, the Growth inhibition is on record as 18% in the experiment on Mus musculus [5] and 15% with Mus musculus [6]. Also, the Selectivity in the experiment on FM3A [2] was 65.
Regarding `CC(C)(C)C1OOC2CCCC(c3ccccc3)(OO1)O2` (stereo not given), the EC50 is 17000 nM in the experiment on Plasmodium falciparum [1] and 26000 nM with FM3A [3]. Also, the Selectivity in the experiment on FM3A [2] came to 2.
Regarding `c1ccc([C@H]2OO[C@H](c3ccccc3)OO2)cc1`, the EC50 in the experiment with Plasmodium falciparum [1] was 1100 nM; in the experiment with FM3A [4], “Not toxic”. For the same molecule, the Growth inhibition stood at 50% with Mus musculus [5] and 6% in the experiment on Mus musculus [6]. Also, in the experiment with FM3A [2], the Selectivity is greater than 91.
Regarding `COc1ccc(C(=O)CCCC2OOC3CCCC(c4ccc(OC)cc4)(OO2)O3)cc1` (stereo not given), the 50% effective concentration (EC50) in the experiment on Plasmodium falciparum [1] was 930 nM; in the experiment on FM3A [3], 18000 nM. Moreover, the Selectivity in the experiment on FM3A [2] is 19.
Regarding `C1CCC([C@H]2OO[C@H](C3CCCCC3)OO2)CC1`, the EC50 in the experiment with Plasmodium falciparum [1] worked out at 200 nM; in the experiment on FM3A [3], 11000 nM. The Growth inhibition with Mus musculus [5] amounted to 96%; with Mus musculus [6], 50%. This molecule showed a Selectivity in the experiment with FM3A [2] of 55.
As for `C[C@@H]1CC[C@H]2[C@@H](C)C(=O)O[C@@H]3O[C@@]4(C)CC[C@@H]1[C@]32OO4` [ARTEMISININ], the EC50 was found to be 7.8 nM in the experiment on Plasmodium falciparum [1] and 10000 nM with FM3A [3]. Also, the Growth inhibition in the experiment with Mus musculus [5] was determined as 100%; in the experiment on Mus musculus [6] it was 93%.
Consider `CCCCCCCC1OOC2CCCC(c3ccccc3)(OO1)O2` (stereo not given), for which the results for the concentration giving a half-maximal response (EC50) with Plasmodium falciparum [1] and with FM3A [3] were 1500 nM and 12000 nM, respectively.
As for `Fc1ccc(C2OOC(c3ccc(F)cc3)OO2)cc1` (stereo not given), the EC50 with Plasmodium falciparum [1] is 500 nM; with FM3A [4], “Not toxic”. In addition, the figures for the Growth inhibition with Mus musculus [5] and in the experiment on Mus musculus [6] were 90% and 50%, respectively. Moreover, the Selectivity in the experiment with FM3A [2] is listed as greater than 200.
With `c1ccc(C23CCCC(OOC(C4CCCCC4)OO2)O3)cc1` (stereo not given), the EC50 came out at 210 nM with Plasmodium falciparum [1] and 10000 nM in the experiment on FM3A [3]. For the same molecule, the results for the Growth inhibition in the experiment on Mus musculus [5] and in the experiment on Mus musculus [6] were 15% and 0%, respectively. Besides, in the experiment with FM3A [2], the Selectivity came out at 48.
Regarding `Fc1ccc(C23CCCC(OOC(c4ccccc4)OO2)O3)cc1` (stereo not given), the EC50 in the experiment with Plasmodium falciparum [1] is 2900 nM; in the experiment with FM3A [3], 8100 nM. This molecule registered a Selectivity in the experiment with FM3A [2] of 4.
For the molecule `O=C(CCCC1OOC2CCCC(c3ccccc3)(OO1)O2)c1ccccc1` (stereo not given), the half-maximal effective concentration (EC50) is 1300 nM with Plasmodium falciparum [1] and “Not toxic” with FM3A [4]. In addition, the Selectivity with FM3A [2] was greater than 77.
`O=C(CCC[C@H]1OO[C@H](CCCC(=O)c2ccc(F)cc2)OO1)c1ccc(F)cc1`: the 50% effective concentration (EC50) in the experiment with Plasmodium falciparum [1] is 510 nM; in the experiment with FM3A [4], “Not toxic”. The Growth inhibition came out at 30% with Mus musculus [5] and 0% in the experiment on Mus musculus [6]. Also, the Selectivity in the experiment with FM3A [2] is recorded as greater than 169.
As for `Fc1ccc(C2OOC3CCCC(c4ccc(F)cc4)(OO2)O3)cc1` (stereo not given), the EC50 in the experiment on Plasmodium falciparum [1] was 1900 nM; in the experiment on FM3A [3], 9000 nM. The Selectivity in the experiment on FM3A [2] is given as 5.
